Measured values reported in ChEMBL document CHEMBL4346684, “Synthesis and structure-bactericidal activity relationships of non-ketolides: 9-Oxime clarithromycin 11,12-cyclic carbonate featured with three-to eight-atom-length spacers at 3-OH” (Eur J Med Chem, 2019).
≈ marks a conversion by molar mass, not a printed value.

Tests used:
Assay type in all cases: functional
[1] = system: Streptococcus pyogenes; assay: Antimicrobial activity against inducibly erythromycin resistant Streptococcus pyogenes 01-968 expressing i-ermA incubated in CAMHB medium for 20 to 24 hrs by two-fold microbroth dilution method
[2] = system: Staphylococcus aureus; assay: Antimicrobial activity against inducibly erythromycin-resistant and methicillin resistant Staphylococcus aureus PU32 expressing i-ermA incubated in CAMHB medium for 20 hrs by two-fold microbroth dilution method; settings: PU32, 20 h
Outline: (§1)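 Purified fresh Staphylococcus isolate at about 5×10^5 CFU/ml final in CAMHB, 35 °C for 20 h. Each run included ATCC strains and reference antibiotics as QC, plus an antibiotic-free growth control.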

[3] = system: Moraxella catarrhalis; assay: Bactericidal activity against erythromycin-susceptible Moraxella catarrhalis 13L332 assessed as reduction in colony formation incubated in CAMHB medium for 20 hrs followed by 24 hrs subculturing in the medium without test compound
[4] = system: Streptococcus pneumoniae; assay: Antimicrobial activity against erythromycin-susceptible Streptococcus pneumoniae ATCC 49619 incubated in CAMHB medium for 20 to 24 hrs by two-fold microbroth dilution method
[5] = system: Staphylococcus aureus; assay: Bactericidal activity against inducibly erythromycin-resistant and methicillin resistant Staphylococcus aureus PU32 expressing i-ermA assessed as reduction in colony formation incubated in CAMHB medium for 20 hrs followed by 24 hrs subculturing in the medium without test compound
[6] = system: Streptococcus pneumoniae; assay: Ratio of MBC to MIC for erythromycin-susceptible Streptococcus pneumoniae ATCC 49619
[7] = system: Streptococcus pneumoniae; assay: Bactericidal activity against mef-encoded erythromycin resistant Streptococcus pneumoniae PU09 assessed as reduction in colony formation incubated in CAMHB medium for 20 to 24 hrs followed by 24 hrs subculturing in the medium without test compound
[8] = system: Moraxella catarrhalis; assay: Antimicrobial activity against erythromycin-susceptible Moraxella catarrhalis 13L332 incubated in CAMHB medium for 20 hrs by two-fold microbroth dilution method; settings: 13L332, 20 h
Outline: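 Clinical isolates and ATCC strains, purified by plate activation and used fresh; inoculum about 5×10^5 CFU/ml final. Grown in CAMHB at 35 °C for 20 h.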

[9] = system: Streptococcus pneumoniae; assay: Bactericidal activity against erythromycin-susceptible Streptococcus pneumoniae ATCC 49619 assessed as reduction in colony formation incubated in CAMHB medium for 20 to 24 hrs followed by 24 hrs subculturing in the medium without test compound
[10] = system: Staphylococcus aureus; assay: Antimicrobial activity against constitutively erythromycin resistant and methicillin resistant Staphylococcus aureus PU20 expressing c-ermC incubated in CAMHB medium for 20 hrs by two-fold microbroth dilution method; settings: PU20, 20 h; outline: as §1
[11] = system: Moraxella catarrhalis; assay: Ratio of MBC to MIC for erythromycin-susceptible Moraxella catarrhalis 13L332
[12] = system: Streptococcus pyogenes; assay: Ratio of MBC to MIC for inducibly erythromycin resistant Streptococcus pyogenes 01-968 expressing i-ermA
[13] = system: Staphylococcus aureus; assay: Bactericidal activity against constitutively erythromycin resistant and methicillin-resistant Staphylococcus aureus PU20 expressing c-ermC assessed as reduction in colony formation incubated in CAMHB medium for 20 hrs followed by 24 hrs subculturing in the medium without test compound
[14] = system: Streptococcus pyogenes; assay: Bactericidal activity against inducibly erythromycin resistant Streptococcus pyogenes 01-968 expressing i-ermA assessed as reduction in colony formation incubated in CAMHB medium for 20 to 24 hrs followed by 24 hrs subculturing in the medium without test compound
[15] = system: Streptococcus pneumoniae; assay: Antimicrobial activity against mef-encoded erythromycin resistant Streptococcus pneumoniae PU09 incubated in CAMHB medium for 20 to 24 hrs by two-fold microbroth dilution method
[16] = system: Haemophilus influenzae; assay: Ratio of MBC to MIC for azithromycin-susceptible Haemophilus influenzae ATCC 49247
[17] = system: Haemophilus influenzae; assay: Antimicrobial activity against azithromycin-susceptible Haemophilus influenzae ATCC 49247 incubated in HTM broth medium for 20 to 24 hrs by two-fold microbroth dilution method
[18] = system: Haemophilus influenzae; assay: Bactericidal activity against azithromycin-susceptible Haemophilus influenzae ATCC 49247 assessed as reduction in colony formation incubated in HTM broth medium for 20 to 24 hrs followed by 24 hrs subculturing in the medium without test compound
[19] = system: Staphylococcus aureus; assay: Ratio of MBC to MIC for inducibly erythromycin-resistant and methicillin resistant Staphylococcus aureus PU32 expressing i-ermA
[20] = system: Streptococcus pneumoniae; assay: Ratio of MBC to MIC for mef-encoded erythromycin resistant Streptococcus pneumoniae PU09

| Structure (SMILES) | MIC [1] | MIC [2] | MBC [3] | MIC [4] | MBC [5] | Ratio [6] | MBC [7] | MIC [8] | MBC [9] | MIC [10] | Ratio [11] | Ratio [12] | MBC [13] | MBC [14] | MIC [15] | Ratio [16] | MIC [17] | MBC [18] | Ratio [19] | Ratio [20] |
| --- | --- | --- | --- | --- | --- | --- | --- | --- | --- | --- | --- | --- | --- | --- | --- | --- | --- | --- | --- | --- |
| CC[C@H]1OC(=O)[C@H](C)[C@@H](OCC#Cc2cncc(NC(=O)c3ccccn3)c2)[C@H](C)[C@@H](O[C@@H]2O[C@H](C)C[C@H](N(C)C)[C@H]2O)[C@](C)(OC)C[C@@H](C)/C(=N\OC)[C@H](C)[C@H]2OC(=O)O[C@@]21C | 16 µg/mL (≈ 18.2 µM) | > 256 µg/mL | 16 µg/mL (≈ 18.2 µM) | 4 µg/mL (≈ 4.55 µM) | > 256 µg/mL | 4 | 16 µg/mL (≈ 18.2 µM) | 8 µg/mL (≈ 9.09 µM) | 16 µg/mL (≈ 18.2 µM) | 256 µg/mL (≈ 291 µM) | 2 | 2 | > 256 µg/mL | 32 µg/mL (≈ 36.4 µM) | 4 µg/mL (≈ 4.55 µM) |  |  |  |  |  |
| C=CCNCCC(=O)O[C@H]1[C@H](C)[C@@H](O[C@@H]2O[C@H](C)C[C@H](N(C)C)[C@H]2O)[C@](C)(OC)C[C@@H](C)/C(=N\OC)[C@H](C)[C@H]2OC(=O)O[C@]2(C)[C@@H](CC)OC(=O)[C@@H]1C | 1 µg/mL (≈ 1.32 µM) | 32 µg/mL (≈ 42.3 µM) |  | 1 µg/mL (≈ 1.32 µM) | > 256 µg/mL | 2 | 8 µg/mL (≈ 10.6 µM) |  | 2 µg/mL (≈ 2.65 µM) | > 256 µg/mL |  | >8 |  | > 8 µg/mL | 4 µg/mL (≈ 5.29 µM) | 1 | 256 µg/mL (≈ 339 µM) | 256 µg/mL (≈ 339 µM) | >8 |  |
| CC[C@H]1OC(=O)[C@H](C)[C@@H](OC(=O)NCCCCc2cccnc2)[C@H](C)[C@@H](O[C@@H]2O[C@H](C)C[C@H](N(C)C)[C@H]2O)[C@](C)(OC)C[C@@H](C)/C(=N\OC)[C@H](C)[C@H]2OC(=O)O[C@@]21C | 128 µg/mL (≈ 156 µM) | 32 µg/mL (≈ 39 µM) |  | 0.5 µg/mL (≈ 0.609 µM) | > 256 µg/mL | 4 | 8 µg/mL (≈ 9.74 µM) |  | 2 µg/mL (≈ 2.44 µM) | > 256 µg/mL |  | 1 |  | 128 µg/mL (≈ 156 µM) | 8 µg/mL (≈ 9.74 µM) | 1 | 256 µg/mL (≈ 312 µM) | 256 µg/mL (≈ 312 µM) | >8 | 1 |
| C#CCNCCC(=O)O[C@H]1[C@H](C)[C@@H](O[C@@H]2O[C@H](C)C[C@H](N(C)C)[C@H]2O)[C@](C)(OC)C[C@@H](C)/C(=N\OC)[C@H](C)[C@H]2OC(=O)O[C@]2(C)[C@@H](CC)OC(=O)[C@@H]1C | 0.5 µg/mL (≈ 0.663 µM) | 16 µg/mL (≈ 21.2 µM) |  | 0.13 µg/mL (≈ 0.172 µM) | > 128 µg/mL | 8 | 4 µg/mL (≈ 5.31 µM) |  | 1 µg/mL (≈ 1.33 µM) | 256 µg/mL (≈ 340 µM) |  | >8 | > 256 µg/mL | > 4 µg/mL | 2 µg/mL (≈ 2.65 µM) | 1 | 128 µg/mL (≈ 170 µM) | 128 µg/mL (≈ 170 µM) | >8 | 2 |
| CC[C@H]1OC(=O)[C@H](C)[C@@H](OC(=O)CCNCCCc2cccnc2)[C@H](C)[C@@H](O[C@@H]2O[C@H](C)C[C@H](N(C)C)[C@H]2O)[C@](C)(OC)C[C@@H](C)/C(=N\OC)[C@H](C)[C@H]2OC(=O)O[C@@]21C | 0.5 µg/mL (≈ 0.599 µM) | 32 µg/mL (≈ 38.3 µM) |  | 1 µg/mL (≈ 1.2 µM) | > 256 µg/mL | 8 | 4 µg/mL (≈ 4.79 µM) |  | 8 µg/mL (≈ 9.58 µM) | 256 µg/mL (≈ 307 µM) |  | >8 | > 256 µg/mL | > 4 µg/mL | 2 µg/mL (≈ 2.4 µM) | 1 | 256 µg/mL (≈ 307 µM) | 256 µg/mL (≈ 307 µM) | >8 | 2 |
